Assay results as given in ChEMBL document CHEMBL5329178, “Synthesis and antibacterial activity of 2-benzylidene-3-oxobutanamide derivatives against resistant pathogens” (RSC Med Chem, 2023).
The source made the active and inactive calls. The calls are words filed in the database; no cut-off is given here.

Tests used:
[1] = Octanol/Water partition coefficient, logP of the compound; assay type: physicochemical
[2] = Solubility of the compound in water; assay type: physicochemical; details: buffer
Acinetobacter baumannii [3] = assay: Antibacterial activity against Acinetobacter baumannii assessed as growth inhibition at 32 ug/mL by whole cell growth inhibition assay relative to control; assay type: functional; details: read-out: GI
Outline: (§1)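 Primary single-concentration screen at 32 µg/mL, final DMSO ≤1%, duplicate on different plates. Mid-log cultures in cation-adjusted Mueller Hinton broth at 5×10^5 CFU/mL; 37 °C, 18 h, no shaking. OD600 read; % growth inhibition relative to media-only and untreated-bacteria controls on the same plate. Strains: E. coli ATCC 25922, A. baumannii ATCC 19606, S. aureus ATCC 43300 (MRSA).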

Acinetobacter baumannii [4] = assay: Bactericidal activity against Acinetobacter baumannii assessed as log reduction in bacterial count measured after 24 hrs by time kill assay; assay type: functional
Outline: (§2)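 Time-kill assay in cation-adjusted MHB. Overnight cultures (S. aureus MRSA ATCC 700698; A. baumannii ATCC 19606) diluted 1:10,000, grown 2 h at 37 °C, 220 rpm to early exponential phase. […] Aliquots taken at intervals, tenfold serially diluted, plated on MHA overnight at 37 °C for CFU counts.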

Acinetobacter baumannii [5] = assay: Antibacterial activity against Multi drug resistant Acinetobacter baumannii assessed as growth inhibition at 32 ug/mL by HIT assay relative to control; assay type: functional; details: read-out: GI
Outline: (§3)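 A. baumannii ATCC 19606 and MRSA ATCC 43300 were grown overnight in cation-adjusted Mueller Hinton broth at 37 °C, subcultured to mid-log, and added at 5×10^5 CFU/mL to an 8-point, 2-fold dilution series (32–0.25 µg/mL; ≤0.5% DMSO). After 18 h static at 37 °C, OD600 was read. Percent inhibition was taken against media-only and untreated-bacteria wells, in duplicate. MIC was the lowest concentration giving ≥80% inhibition.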

Staphylococcus aureus [6] = assay: Antibacterial activity against Staphylococcus aureus assessed as growth inhibition at 32 ug/mL by whole cell growth inhibition assay relative to control; assay type: functional; details: read-out: GI; outline: as §1
[7] = Cytotoxicity against human HEK293 cells assessed as cell viability at 64 ug/ml relative to control; assay type: toxicity, cell-based; details: at 64 µg/mL, read-out: Activity
Escherichia coli = assay: Antibacterial activity against Escherichia coli assessed as growth inhibition at 32 ug/mL by whole cell growth inhibition assay relative to control; assay type: functional; details: read-out: GI; outline: as §1
[8] = Hemolytic activity in RBC (unknown origin) assessed as cell viability at 64 ug/ml relative to control; assay type: toxicity, cell-based, Erythrocyte; details: red blood cells (erythrocytes), at 64 µg/mL, read-out: Activity
Staphylococcus aureus [9] = assay: Bacteriostatic activity against Staphylococcus aureus ATCC 700698 assessed as log reduction in colony forming unit measured per ml after 24 hrs by time kill assay; assay type: functional; outline: as §2
Staphylococcus aureus [10] = assay: Antibacterial activity against methicillin resistant Staphylococcus aureus assessed as growth inhibition at 32 ug/mL by HIT assay relative to control; assay type: functional; details: read-out: GI; outline: as §3
Staphylococcus aureus [11] = assay: Antibacterial activity against methicillin resistant Staphylococcus aureus assessed as growth inhibition at 16 ug/mL by HIT assay relative to control; assay type: functional; details: read-out: GI; outline: as §3
Staphylococcus aureus [12] = assay: Antibacterial activity against methicillin resistant Staphylococcus aureus assessed as growth inhibition; assay type: functional, organism-based; outline: as §3
Acinetobacter baumannii [13] = assay: Antibacterial activity against susceptible Acinetobacter baumannii; assay type: functional
Acinetobacter baumannii [14] = assay: Bactericidal activity against multi-drug resistant Acinetobacter baumannii assessed as log reduction in colony forming unit measured after 24 hrs by time kill assay; assay type: functional
Outline: (§4)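 MRSA ATCC 700698 and A. baumannii ATCC 19606 overnight cultures were diluted 1:10,000 in MHB and grown 2 h at 37 °C and 220 rpm to early exponential phase. […] At intervals, aliquots were tenfold serially diluted, plated on MHA and incubated overnight at 37 °C for CFU counts.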

Acinetobacter baumannii [15] = assay: Antibacterial activity against Multi drug resistant Acinetobacter baumannii assessed as growth inhibition at 16 ug/mL by HIT assay relative to control; assay type: functional; details: read-out: GI; outline: as §3
Staphylococcus aureus [16] = assay: Bacteriostatic activity against methicillin resistant Staphylococcus aureus assessed as log reduction in colony forming unit measured after 24 hrs by time kill assay; assay type: functional; outline: as §4
Staphylococcus aureus [17] = assay: Antibacterial activity against methicillin resistant Staphylococcus aureus assessed as growth inhibition at 2 ug/mL by HIT assay relative to control; assay type: functional; details: read-out: GI; outline: as §3

CC(=O)/C(=C/c1ccccc1)C(N)=O
logP [1]: 1.6
solubility [2]: Soluble

CC(=O)/C(=C/c1ccc(C(F)(F)F)cc1)C(N)=O
logP [1]: 2.43
solubility [2]: Soluble

CC(=O)/C(=C/c1ccccc1C#N)C(N)=O
inhibition of growth at 32 µg/mL (Acinetobacter baumannii [3]): 70.8%
log(activity) (Acinetobacter baumannii [4]): >3
inhibition of growth at 32 µg/mL (Acinetobacter baumannii [5]): 50.5%
inhibition of growth at 32 µg/mL (Staphylococcus aureus [6]): 14.4%
viability at 64 ug/ml [7]: 97.6%
inhibition of growth at 32 µg/mL (Escherichia coli): 52.1%
viability at 64 ug/ml [8]: 92.2%
logP [1]: 1.09
solubility [2]: Soluble

CC(=O)/C(=C/c1ccc(OCc2ccccc2)cc1)C(N)=O
logP [1]: 2.72
solubility [2]: Soluble

CC(=O)/C(=C/c1ccccc1Br)C(N)=O
Activity (Staphylococcus aureus [9]): 2 log10CFU/ml
inhibition of growth at 32 µg/mL (Acinetobacter baumannii [3]): 60%
inhibition of growth at 32 µg/mL (Staphylococcus aureus [6]): 93.8%
viability at 64 ug/ml [7]: 90.2%
inhibition of growth at 32 µg/mL (Escherichia coli): 51.6%
viability at 64 ug/ml [8]: 95.3%
logP [1]: 1.62
solubility [2]: Soluble
inhibition of growth at 32 µg/mL (Staphylococcus aureus [10]): 80%

CC(=O)/C(=C/c1ccccc1Cl)C(N)=O
inhibition of growth at 32 µg/mL (Acinetobacter baumannii [3]): 58.8%
inhibition of growth at 32 µg/mL (Staphylococcus aureus [6]): 98.1%
inhibition of growth at 32 µg/mL (Escherichia coli): 66.8%
logP [1]: 1.38
solubility [2]: Soluble

CC(=O)/C(=C/c1cccc(F)c1)C(N)=O
logP [1]: 1.49
solubility [2]: Soluble

CC(=O)/C(=C/c1ccc(O)cc1)C(N)=O
logP [1]: 0.94
solubility [2]: Soluble

COc1cc(/C=C(/C(C)=O)C(N)=O)cc(OC)c1OC
logP [1]: 1.41
solubility [2]: Soluble

CC(=O)/C(=C/c1ccc2c(c1)OCO2)C(N)=O
logP [1]: 1.23
solubility [2]: Soluble

CC(=O)/C(=C/c1ccccc1[N+](=O)[O-])C(N)=O
logP [1]: 1.09
solubility [2]: Soluble

CC(=O)/C(=C/c1cccc(C#N)c1)C(N)=O
logP [1]: 1.15
solubility [2]: Soluble

CCc1ccc(/C=C(/C(C)=O)C(N)=O)cc1[N+](=O)[O-]
inhibition of growth at 16 µg/mL (Staphylococcus aureus [11]): 99.2%
inhibition of growth at 32 µg/mL (Acinetobacter baumannii [3]): 27.7%
inhibition of growth at 32 µg/mL (Staphylococcus aureus [6]): 82.7%
viability at 64 ug/ml [7]: 88.9%
inhibition of growth at 32 µg/mL (Escherichia coli): 25.5%
viability at 64 ug/ml [8]: 94.5%
logP [1]: 1.31
solubility [2]: Soluble

CC(=O)/C(=C/c1ccc(Cl)cc1)C(N)=O
inhibition of growth at 32 µg/mL (Acinetobacter baumannii [3]): 65.4%
inhibition of growth at 32 µg/mL (Staphylococcus aureus [6]): 87.5%
inhibition of growth at 32 µg/mL (Escherichia coli): 67.8%
logP [1]: 1.88
solubility [2]: Soluble

CC(=O)/C(=C/c1ccc(C#N)cc1)C(N)=O
logP [1]: 1.13
solubility [2]: Soluble

O=C(/C=C/c1ccccc1)c1ccccc1 [CHALCONE]
logP [1]: 3.29
solubility [2]: Soluble

CN[C@H](CC(C)C)C(=O)N[C@H]1C(=O)N[C@@H](CC(N)=O)C(=O)N[C@H]2C(=O)N[C@H]3C(=O)N[C@H](C(=O)N[C@H](C(=O)O)c4cc(O)cc(O)c4-c4cc3ccc4O)[C@H](O)c3ccc(c(Cl)c3)Oc3cc2cc(c3O[C@@H]2O[C@H](CO)[C@@H](O)[C@H](O)[C@H]2O[C@H]2C[C@](C)(N)[C@H](O)[C@H](C)O2)Oc2ccc(cc2Cl)[C@H]1O.Cl [VANCOMYCIN HYDROCHLORIDE]
growth inhibition (GI) (Staphylococcus aureus [12]): inactive
MIC (Acinetobacter baumannii [13]): 0.25 µg/mL

COc1cc(/C=C/C(=O)CC(=O)/C=C/c2ccc(O)c(OC)c2)ccc1O [CURCUMIN]
logP [1]: 3.03
solubility [2]: Soluble

CCc1ccc(/C=C(/C(C)=O)C(N)=O)cc1
logP [1]: 1.99
solubility [2]: Soluble

CC(=O)/C(=C/c1ccc(C)cc1)C(N)=O
logP [1]: 1.68
solubility [2]: Soluble

CC(=O)/C(=C/c1cccc([N+](=O)[O-])c1)C(N)=O
Activity (Staphylococcus aureus [9]): 2 log10CFU/ml
inhibition of growth at 32 µg/mL (Acinetobacter baumannii [3]): 98%
inhibition of growth at 32 µg/mL (Staphylococcus aureus [6]): 83.7%
viability at 64 ug/ml [7]: 93.8%
Activity (Acinetobacter baumannii [14]): >3 log10CFU
inhibition of growth at 16 µg/mL (Acinetobacter baumannii [15]): 98.2%
Activity (Staphylococcus aureus [16]): >3 log10CFU
inhibition of growth at 32 µg/mL (Escherichia coli): 51.1%
viability at 64 ug/ml [8]: 96.4%
logP [1]: 1.15
solubility [2]: Soluble
inhibition of growth at 2 µg/mL (Staphylococcus aureus [17]): 99.4%

CC(=O)/C(=C/c1ccc([N+](=O)[O-])cc1)C(N)=O
Activity (Staphylococcus aureus [9]): 2 log10CFU/ml
inhibition of growth at 32 µg/mL (Acinetobacter baumannii [3]): 30.5%
inhibition of growth at 32 µg/mL (Staphylococcus aureus [6]): 98.2%
viability at 64 ug/ml [7]: 90.6%
inhibition of growth at 32 µg/mL (Escherichia coli): 68.1%
viability at 64 ug/ml [8]: 95.1%
logP [1]: 1.13
solubility [2]: Soluble
inhibition of growth at 2 µg/mL (Staphylococcus aureus [17]): 98.7%

COc1cccc(/C=C(/C(C)=O)C(N)=O)c1OC
logP [1]: 1.3
solubility [2]: Soluble

CC(=O)/C(=C/c1ccccc1F)C(N)=O
inhibition of growth at 32 µg/mL (Acinetobacter baumannii [3]): 58.2%
inhibition of growth at 32 µg/mL (Staphylococcus aureus [6]): 43.8%
inhibition of growth at 32 µg/mL (Escherichia coli): 59.7%
logP [1]: 1.66
solubility [2]: Soluble

CC(=O)/C(=C/c1cccc(Br)c1)C(N)=O
logP [1]: 1.73
solubility [2]: Soluble

CC(=O)/C(=C/c1ccc(Br)cc1)C(N)=O
Activity (Staphylococcus aureus [9]): 2 log10CFU/ml
inhibition of growth at 32 µg/mL (Acinetobacter baumannii [3]): 53%
inhibition of growth at 32 µg/mL (Staphylococcus aureus [6]): 83.7%
viability at 64 ug/ml [7]: 94.8%
inhibition of growth at 32 µg/mL (Escherichia coli): 51.8%
viability at 64 ug/ml [8]: 98.9%
logP [1]: 1.62
solubility [2]: Soluble
inhibition of growth at 32 µg/mL (Staphylococcus aureus [10]): 94.2%
